In brackets after ≈: the same amount, converted by molar mass.
How the values were obtained:
[1] = target: T1, Peroxisome proliferator-activated receptor alpha (Homo sapiens, UniProt Q07869); test: Compound was tested in vitro for inhibiting the 50% binding of Peroxisome proliferator activated receptor alpha; format: functional
T1 sequence (Q07869 whole entry): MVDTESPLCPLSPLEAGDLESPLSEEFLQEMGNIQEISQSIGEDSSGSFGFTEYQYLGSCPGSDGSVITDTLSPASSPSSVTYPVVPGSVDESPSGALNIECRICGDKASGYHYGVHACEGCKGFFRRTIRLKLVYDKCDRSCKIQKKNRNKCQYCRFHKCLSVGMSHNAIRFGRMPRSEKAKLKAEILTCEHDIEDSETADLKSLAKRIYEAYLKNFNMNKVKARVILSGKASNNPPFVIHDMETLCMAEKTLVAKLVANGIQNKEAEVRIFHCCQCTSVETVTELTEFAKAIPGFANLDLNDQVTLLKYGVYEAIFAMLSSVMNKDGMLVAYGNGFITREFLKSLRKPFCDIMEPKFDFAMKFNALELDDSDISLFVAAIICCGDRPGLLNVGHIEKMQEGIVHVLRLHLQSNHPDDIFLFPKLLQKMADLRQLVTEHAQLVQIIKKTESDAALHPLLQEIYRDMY

[2] = target: T2, Peroxisome proliferator-activated receptor gamma (Homo sapiens, UniProt P37231); test: Compound was tested functionally in vitro for inducing 50% of the maximum alkaline phosphate activity (Transactivation) against Peroxisome proliferator activated receptor gamma; format: functional
T2 sequence (P37231 whole entry): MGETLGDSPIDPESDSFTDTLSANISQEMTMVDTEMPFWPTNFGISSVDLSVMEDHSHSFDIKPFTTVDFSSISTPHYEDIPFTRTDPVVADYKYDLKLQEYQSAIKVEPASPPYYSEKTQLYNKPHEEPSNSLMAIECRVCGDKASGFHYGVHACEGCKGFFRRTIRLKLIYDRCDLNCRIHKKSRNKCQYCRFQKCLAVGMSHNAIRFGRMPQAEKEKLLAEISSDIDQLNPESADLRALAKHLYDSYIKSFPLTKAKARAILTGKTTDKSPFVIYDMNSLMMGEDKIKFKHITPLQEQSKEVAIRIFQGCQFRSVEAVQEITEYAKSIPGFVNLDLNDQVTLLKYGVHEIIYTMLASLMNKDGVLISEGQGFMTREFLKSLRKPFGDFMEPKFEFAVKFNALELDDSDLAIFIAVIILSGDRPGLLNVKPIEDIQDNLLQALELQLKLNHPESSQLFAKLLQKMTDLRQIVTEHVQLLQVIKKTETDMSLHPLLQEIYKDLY

[3] = target: T2, Peroxisome proliferator-activated receptor gamma; test: Compound was tested in vitro for inhibiting the 50% binding of Peroxisome proliferator activated receptor gamma; IA = Inactive
How it was run: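 Competitive radioligand binding to PPARγ with [3H]BRL 49653 as the radioligand. […] It is converted to an apparent Ki by Ki = IC50/(1 + [L]/Kd), and results are given as pKi.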

[4] = target: T1, Peroxisome proliferator-activated receptor alpha; test: In vitro transactivation of Peroxisome proliferator activated receptor alpha.; format: functional
[5] = target: T1, Peroxisome proliferator-activated receptor alpha; test: Tested in vitro for inhibiting the 50% binding of Peroxisome proliferator activated receptor alpha
[6] = target: T2, Peroxisome proliferator-activated receptor gamma; test: Tested functionally in vitro for inducing 50% of the maximum alkaline phosphate activity (Transactivation) against Peroxisome proliferator activated receptor gamma; format: functional
[7] = target: T2, Peroxisome proliferator-activated receptor gamma; test: Inhibition by 50% of in vitro binding to Peroxisome proliferator activated receptor gamma
[8] = Solubility determined by equilibrating an excess of solid material in 500 microL of pH 7.4 phosphate buffer; format: physicochemical; details: read-out: S
How it was run: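 Samples are filtered (0.22 µm) and diluted in water/acetonitrile 60:40. The dissolved concentration is measured by reversed-phase HPLC on a phenyl column with 0.05% TFA water/acetonitrile (60:40), 1 mL/min, and UV detection at each compound's maximum. Results are in mg/mL.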

O=C(c1ccccc1)c1ccccc1N[C@@H](Cc1ccc(OCCOc2ccc(SCl)cc2)cc1)C(=O)O
Ki [1]: 1410 nM
EC50 [2]: 191 nM

O=C(c1ccccc1)c1ccccc1N[C@@H](Cc1ccc(OCC2COCCOCCOCCO2)cc1)C(=O)O (stereo not given in full)
Ki [3]: 1170 nM

Cc1sc(N2CCN(S(C)(=O)=O)CC2)nc1CCOc1ccc(C[C@H](Nc2ccccc2C(=O)c2ccccc2)C(=O)O)cc1
EC50 [4]: > 10000 nM
Ki [5]: 2510 nM
EC50 [6]: 23.4 nM
Ki [7]: 2.63 nM

Cc1cc(-c2ccccc2)nn1CCOc1ccc(C[C@H](Nc2ccccc2C(=O)c2ccccc2)C(=O)O)cc1
solubility thermodynamic [8]: 4 µg/mL (≈ 7.33 µM)
EC50 [4]: 661 nM
Ki [5]: 174 nM

Reference: ChEMBL document CHEMBL1131423, “N-(2-Benzoylphenyl)-L-tyrosine PPARgamma agonists. 2. Structure-activity relationship and optimization of the phenyl alkyl ether moiety” (J Med Chem, 1998)
